The record followed here is PubChem BioAssay AID617 (SRMLSC, 2007).

Molecules are shown by their SMILES.

This assay has as its system E. coli BW25113 ΔtolC growth inhibition, OD615. Briefly: E. coli ΔtolC antibacterial growth inhibition – strain BW25113 ΔtolC::kan, dose response (AID 617). The method in brief:
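Material: E. coli BW25113 ΔtolC::kan bacteria; input: inoculum from 1:1000-diluted 1.5 h subculture; medium: kanamycin-containing LB broth, 50 µg/mL; dosing: compounds in serially diluted dose-response series; incubation: 20 h exposure at 37 °C; measured by: absorbance at 615 nm; control set: chloramphenicol control, 30 µM final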
For `COC(=O)c1[nH]c2cccc(OC)c2c1NC(=O)CN1CC2(C)CC1CC(C)(C)C2` (stereo not drawn), the IC50 – broadly, the concentration that gives 50% inhibition – was 38.8 µM. Under `CCCCOc1ccc(NC2=NC3(CCCCC3)N=C(N)N2)cc1` stands 2.64 µM; under `COc1ccc(NC(=O)c2cc(-c3cc(C)cc(C)c3O)n[nH]2)cc1Cl`, 1.95 µM. Regarding `Cc1nc2ccc(C(C(F)(F)F)(C(F)(F)F)C(F)(F)F)cc2[nH]1`, the IC50 was 33.4 µM. For the compound `COCCNc1nc(-n2nc(C)cc2C)nc2sc3c(c12)CCCC3`, the IC50 was 6.71 µM. With `CCN(c1ccccc1)S(=O)(=O)c1ccc(NCC2COc3ccccc3O2)nc1` (stereo not drawn), the IC50 is 14.8 µM.

In the case of `O=C(CSc1nc2ccccc2[nH]1)Nc1cc(C(F)(F)F)ccc1N1CCOCC1`, the IC50 is 5.96 µM.

Turning to `COC(=O)c1c(NC(=O)CCc2ccc(C)o2)sc(C)c1C`, the IC50 is 26.8 µM. For `COC(=O)C1=C(N)Oc2cc(C)n(Cc3ccco3)c(=O)c2C1c1cccc(Cl)c1` (stereo not drawn), the IC50 is 26.5 µM.

Turning to `CCOC(=O)c1cn(CC)c2cc(N3CCOCC3)c(F)cc2c1=O`, the IC50 is 0.78 µM. For `Cc1nnc(NC(=O)c2ccc(S(=O)(=O)N(C)Cc3ccccc3)cc2)o1` the value was 3.87 µM.

Consider `CCOC(=O)c1c(C)n(C)c2ccc(OCC(O)Cn3nc(C)c(Br)c3C)cc12` (stereo not drawn), for which the IC50 is 5.74 µM.

As for `COc1ccccc1-c1cc(C(=O)NCc2ccc(F)cc2)no1`, the IC50 is 9.85 µM. Consider `CCN(CC)c1ccc(C(=O)n2cnc3ccccc32)cc1`, for which the IC50 is 15 µM. For `Cc1ccc(-c2nnc(N3CCN(c4ccccn4)CC3)c3ccccc23)cc1` the value was 4.28 µM. Under `Cc1onc(-c2ccccc2Cl)c1C(=O)Nc1sc2c(c1C#N)CCC2` stands 7.5 µM. Under `COc1ccc(C2CC(c3ccccc3)n3nc(NC(=O)c4cccs4)nc3N2)cc1` (stereo not drawn) stands 8.18 µM; under `CC(C)Cn1c(=O)c(C(=O)Nc2ccncc2)c(O)c2ccccc21`, 3.34 µM. Turning to `CCC1CCCCN1C(=O)c1cc(-c2ccc(Cl)c(Cl)c2)on1` (stereo not drawn), the IC50 is 10.3 µM.

As to `Clc1ccc(OCc2nc(-c3ccccn3)n[nH]2)cc1`, the IC50 is 15.4 µM. For `Cc1cccc(OCCn2c(NC(=O)c3ccco3)nc3ccccc32)c1` the value was 11 µM; for `Cc1cc(SCC#N)n2nc(C)c(-c3ccccc3)c2n1`, 48.5 µM; for `Cc1ccc(-c2csc3ncn(-n4c(C)ccc4C)c(=O)c23)o1`, 14.9 µM. For `CCn1nc(-c2cccs2)nc2c(=O)n(C)c(=O)nc1-2` the value was 1.92 µM.

For `CCc1ccc(S(=O)(=O)NCCc2csc(-c3ccccc3)n2)s1`, the IC50 is 8.87 µM. As for `CC(C)Cc1cc(C(=O)Nc2sc3c(c2C#N)CCCC3)no1`, the IC50 is 8.44 µM. Under `CCCCC(=O)Nc1cccc(-c2nnc(-c3ccccc3)o2)c1` stands 16.9 µM; under `Cc1ccc(C(=O)N2CCN(c3cccc(Cl)c3)CC2)cc1C`, 10.4 µM. For `O=C(N1CCN(c2ccccc2F)CC1)C12CC3CC(CC(C3)C1)C2` the value was 18.6 µM. Under `COc1ccc(C2c3sc(=O)[nH]c3SC3C4CCC(C4)C23)cc1` (stereo not drawn) stands 10 µM; under `C=C(C)COc1ccc(-c2nc(N)ncc2-c2ccc(OC)cc2)c(O)c1`, 10.2 µM.

For the compound `Cc1ccc(-c2csc3ncnc(Sc4nnc(CN5CCCCCC5=O)o4)c23)cc1`, the IC50 is 21.6 µM. As for `COc1cccc(-c2nnc(NC(=O)c3ccc(S(=O)(=O)N4CCOCC4)cc3)o2)c1`, the IC50 is 0.99 µM. In the case of `Cc1cc(-c2nnc3n2N=C(c2ccc(-c4ccccc4)cc2)CS3)n[nH]1`, the IC50 was 9.55 µM. Under `CCN1C(=O)CSC1=NC1C2CC3CC(C2)CC1C3` (stereo not drawn) stands 33.5 µM.

As to `Cc1ccc(S(=O)(=O)NCCSc2nnnn2-c2cc(C)ccc2C)cc1`, the IC50 is 13.4 µM. In the case of `CCCc1cc(C(=O)Cc2ccc(C(=O)OCC)o2)c(O)cc1O`, the IC50 was 18.6 µM. Under `CCCc1ccc(Oc2cn[nH]c2-c2ccc(O)cc2O)cc1` stands 0.24 µM; under `Cc1cccc(N2CCN(C(=O)C34CC5CC(CC(C5)C3)C4)CC2)c1C`, 19.6 µM; under `CCOc1ccc(N(CC(=O)Nc2ccc(C)c(C)c2)S(=O)(=O)c2c(C)noc2C)cc1`, 15.5 µM.

As for `CCOC(=O)N1CCN(C(=O)COc2ccc(S(=O)(=O)Nc3ccc(OCC)cc3)cc2)CC1`, the IC50 is 2 µM. Under `CC1CCN(c2nc3ccccc3nc2C(C#N)S(=O)(=O)c2ccccc2)CC1` (stereo not drawn) stands 9.39 µM; under `CCOc1ccccc1N1CCN(Cc2ccc(Br)s2)CC1`, 26.6 µM; under `CCN(C(=O)c1cc2cc3ccc(C)cc3nc2o1)c1ccc(OC)cc1`, 19 µM. For `CN1CCCN(C(=O)Cc2c(Cl)cccc2Cl)c2nc3ccccc3nc21` the value was 13.1 µM. Regarding `O=C(Nc1cnn(Cc2ccc(Cl)cc2Cl)c1)c1noc2c1CCCC2`, the IC50 was 8.39 µM. Under `O=C(c1ccco1)N1CCN(c2c(-c3ccccc3)c3cc(Cl)ccc3[nH]c2=O)CC1` stands 24 µM; under `Cc1ccccc1OCCCCc1c(C)n[nH]c1C`, 3.74 µM; under `c1ccc(CSc2nnc(-c3cccs3)n2Cc2ccco2)cc1`, 13.2 µM.

On to `COc1cc(-c2nc(-c3cccc(C)c3)no2)cc(OC)c1OC`, for which the IC50 was 12.2 µM. For `COc1cccc(C2/C(=C(/O)c3ccc(C)cc3)C(=O)C(=O)N2Cc2ccco2)c1` (stereo not drawn) the value was 4.54 µM; for `Cc1cc(C)n(-c2nc(SCC(=O)N3CCCC3)c3c4c(sc3n2)CCCC4)n1`, 23.9 µM; for `C=CCn1c(SCC(=O)Nc2ccc3c(c2)CCC3)nnc1-c1cccs1`, 53.8 µM. With `O=C(Nc1cccc(Br)c1)c1cc2ccccc2o1`, the IC50 is 0.98 µM. Under `Oc1ccc(Br)cc1-c1nc2cnccn2c1NC1CCCC1` stands 10.5 µM; under `O=C(NCc1ccco1)C(c1cccs1)N(C(=O)C1COc2ccccc2O1)c1cccc(O)c1` (stereo not drawn), 11.8 µM. `COc1ccc(NS(=O)(=O)c2ccc3oc(Nc4ccc5c(c4)OCCO5)nc3c2)cc1`: the IC50 was 7.68 µM. For `c1ccc(CSc2nnc(-c3ccco3)c(-c3ccco3)n2)cc1` the value was 11.1 µM; for `CC(=O)Nc1cccc(NC(=O)c2oc3ccccc3c2C)c1`, 8.33 µM; for `[O-][N+]1=c2ccc(Nc3ccccc3)cc2=NC12CCCCC2`, 15.3 µM. Turning to `O=c1ccsn1Cc1ccccc1`, the IC50 was 3.15 µM. For `Cc1ccc(Cl)cc1NC(=O)CC(O)(C(F)(F)F)C(F)(F)F` the value was 3.77 µM. Consider `O=C(CCC1CCCC1)c1c(O)c2ccccc2oc1=O`, for which the IC50 was 0.96 µM.

On to `CCOc1cc(-c2c(C#N)c(N)nc3c2CCCC3C)ccc1O` (stereo not drawn), for which the IC50 was 6.26 µM. In the case of `COC(=O)c1c(NC(=O)c2ccc(C)o2)sc2c1CCCCC2`, the IC50 is 28.4 µM.

`CCOC(=O)N1CCc2c(sc(NC(=O)c3ccc(Cl)s3)c2C(N)=O)C1`: the IC50 was 5.13 µM. For `COc1ccc2[nH]c(=O)c(CN(C(=O)NC3CCCCC3)C3CCCCC3)cc2c1` the value was 19.4 µM; for `COc1ccc2nc3c(cc2c1)c(NC(=O)c1cccs1)nn3CC(C)C`, 9.28 µM. For `COc1cc2cc(C(c3nnnn3C3CCCCC3)N(C)C3CCCCC3)c(=O)[nH]c2cc1OC` (stereo not drawn) the value was 9.71 µM; for `O=C1NC(Nc2nc3ccccc3s2)(C(F)(F)F)C(=O)N1C1CCCCC1` (stereo not drawn), 5.74 µM; for `O=C(c1noc2c1CCc1ccccc1-2)N1CCCc2ccccc21`, 12.2 µM. Under `O=C(Nc1ccccc1N1CCCCC1)c1cccc(F)c1` stands 15.2 µM; under `COCc1nnc(NC(=O)c2ccc(S(=O)(=O)N(C)c3ccccc3)cc2)o1`, 6.56 µM; under `COc1ccc2nc(N3CCC(C)CC3)c(C#N)cc2c1`, 28.9 µM.

For `O=C(Nc1ccc(Br)c(Cl)c1)c1ccco1`, the IC50 is 8.74 µM. Under `CCCCOc1ccccc1Cn1c(=O)oc2ccc(C)cc21` stands 16.4 µM; under `CC(C)(C)OC(=O)N1CCC[C@H]1c1nnc(SCc2ccc(Cl)cc2Cl)o1`, 11 µM.

As for `COc1ccc(-c2nc3oc4cc(OC)ccc4c(=O)c3c(=O)n2Cc2ccco2)cc1`, the IC50 is 2.33 µM. Take `CN(c1ccccc1)C(c1ccc(F)cc1)c1nnnn1C1CCCC1` (stereo not drawn): the IC50 was 11.1 µM.

On to `Cc1ccc(NC(=O)CSC2=C(C#N)C(c3ccco3)C3=C(CC(C)(C)CC3=O)N2)cc1` (stereo not drawn), for which the IC50 is 8.92 µM.

In the case of `N#Cc1nc(Cc2ccccc2)oc1NCCc1ccccc1`, the IC50 was 8.5 µM. Turning to `CC(C)c1ccc(-c2noc(C3CCCN(C(=O)c4ccc(F)cc4F)C3)n2)cc1` (stereo not drawn), the half-maximal inhibitory concentration (IC50) was 17.9 µM.

For the compound `COC(=O)CSc1nc(N2CCCCC2)c2c(c1C#N)CCCC2`, the IC50 is 12.6 µM. For `COc1ccc(NS(=O)(=O)c2ccc3c(c2)Cc2ccccc2-3)cn1` the value was 10.7 µM; for `O=C(c1cc2nc(-c3ccco3)cc(C(F)(F)F)n2n1)N1CCN(c2ccc(F)cc2)CC1`, 10.2 µM. For the compound `Clc1ccc(C2=Nn3c(nnc3-c3n[nH]c4c3CCC4)SC2)cc1Cl`, the IC50 was 11 µM.

`O=C(CCNc1cc(Cl)cc(Cl)c1)c1ccco1`: the IC50 was 30.9 µM. On to `COc1ccc(OCC(O)Cn2c(=N)n(Cc3ccccc3)c3ccccc32)cc1` (stereo not drawn), for which the IC50 is 23.9 µM. Under `Cc1onc(-c2ccccc2)c1C(=O)OCC(=O)c1ccccc1` stands 24.2 µM; under `CC1(C)COCN1S(=O)(=O)c1ccc(C(=O)Nc2nnc(-c3ccc(Cl)s3)o2)cc1`, < 0.2 µM. For `Cc1c(C(=O)OCCOc2ccccc2)[nH]c2c1C(=O)CCC2` the value was 3.86 µM. Consider `CCn1c(SC)nnc1-c1sc2cc(Cl)ccc2c1Cl`, for which the IC50 was 11.6 µM. On to `CCOC(=O)c1cc(CC)sc1NC(=O)Cc1ccsc1`, for which the IC50 was 10.3 µM.

Regarding `Cc1cc(N2C3CCC2CC(O)(c2ccc(F)cc2)C3)nc(-c2ccccc2)n1` (stereo not drawn), the IC50 was 7.11 µM.

With `CCn1c(SCC(=O)OC2CCCCC2)nc2ccccc2c1=O`, the IC50 is 11.8 µM. Under `Oc1c(C(c2ccco2)N2CCN(C(c3ccccc3)c3ccccc3)CC2)sc2ncnn12` (stereo not drawn) stands 13.3 µM. In the case of `c1ccc(-c2noc(-c3cccc4ccccc34)n2)cc1`, the IC50 was 101 µM. Under `N#Cc1c(NC(=O)c2ccc(Br)o2)n(-c2ccccc2)c2nc3ccccc3nc12` stands 15.3 µM.
